Data as given in ChEMBL document CHEMBL1137858, “Formation of squaric acid amides of anthracycline antibiotics. Synthesis and cytotoxic properties” (Bioorg Med Chem Lett, 2004).
Values after ≈ are worked out from the molar mass of the structure shown.

Experiments:
MCF7 [1] = test: Concentration required to inhibit proliferation of human mammary adenocarcinoma MCF-7 cell line was determined using MTT assay; assay type: functional, cell-based
Outline: (§1)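 MCF-7 human mammary adenocarcinoma cells (5 · 10^3) seeded in 24-well plates in RPMI-1640 with 10% fetal calf serum, penicillin (50 unit/mL) and streptomycin, 37 C, 5% CO2. Compounds added 3 h after plating. After 24 h exposure, medium replaced and cultures incubated a further 72 h. Cell population measured by MTT absorbance. IC50 values calculated from the data.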

MCF7 [2] = test: Percent control of human mammary adenocarcinoma MCF-7 cell line proliferation at 30 ng/mL; assay type: functional; outline: as §1
MCF7 [3] = test: Percent control of human mammary adenocarcinoma MCF-7 cell line proliferation at 300 ng/mL; assay type: functional; outline: as §1
MCF7 [4] = test: Percent control of human mammary adenocarcinoma MCF-7 cell line proliferation at 3 ng/mL; assay type: functional; outline: as §1
MCF7 [5] = test: Percent control of human mammary adenocarcinoma MCF-7 cell line proliferation at 0.3 ng/mL; assay type: functional; outline: as §1

SMILES | IC50 (MCF7 [1]) [µg/mL] | Control (MCF7 [2]) [%] | Control (MCF7 [3]) [%] | Control (MCF7 [4]) [%] | Control (MCF7 [5]) [%]
COc1c(NC2CC(O[C@H]3C[C@](O)(C(C)=O)Cc4c(O)c5c(c(O)c43)C(=O)c3c(O)cccc3C5=O)OC(C)C2O)c(=O)c1=O (stereo partly drawn) | 0.299 (≈ 0.48 µM) | 81 | 46.3 | 89.7 | 
CC(=O)[C@]1(O)Cc2c(O)c3c(c(O)c2[C@@H](OC2CC(N)C(O)C(C)O2)C1)C(=O)c1c(O)cccc1C3=O.Cl (stereo partly drawn) | 0.0483 | 77 | 9.1 | 93.2 | 107
COc1cccc2c1C(=O)c1c(O)c3c(c(O)c1C2=O)C[C@@](O)(C(C)=O)C[C@@H]3OC1CC(Nc2c(OC)c(=O)c2=O)C(O)C(C)O1 (stereo in doubt; 5) | > 0.3 | 74.7 | 77.8 | 85 | 
COc1cccc2c1C(=O)c1c(O)c3c(c(O)c1C2=O)C[C@@](O)(C(=O)CO)C[C@@H]3O[C@H]1C[C@H](N)[C@H](O)[C@H](C)O1.Cl [DOXORUBICIN HYDROCHLORIDE] |  | 35.3 | 14.9 | 41 | 74.7

More lines, main results first:

IC50 (MCF7 [1]) [µg/mL] | SMILES | Control (MCF7 [2]) [%] | Control (MCF7 [3]) [%] | Control (MCF7 [4]) [%] | Control (MCF7 [5]) [%]
0.109 (≈ 0.0958 µM) | COc1cccc2c1C(=O)c1c(O)c3c(c(O)c1C2=O)C[C@@](O)(C(C)=O)C[C@@H]3OC1CC(/N=c2/c(O)c(O)/c2=N/C2CC(O[C@@H]3C[C@@](O)(C(C)=O)Cc4c(O)c5c(c(O)c43)C(=O)c3c(OC)cccc3C5=O)OC(C)C2O)C(O)C(C)O1 (stereo partly drawn) | 60.7 | 42 | 72.7 | 
> 0.3 | COc1cccc2c1C(=O)c1c(O)c3c(c(O)c1C2=O)C[C@@](O)(C(=O)CO)C[C@@H]3OC1CC(/N=c2/c(O)c(O)/c2=N/C2CC(O[C@@H]3C[C@@](O)(C(=O)CO)Cc4c(O)c5c(c(O)c43)C(=O)c3c(OC)cccc3C5=O)OC(C)C2O)C(O)C(C)O1 (stereo partly drawn) | 84.5 | 68.4 | 88 | 
> 0.3 | COc1cccc2c1C(=O)c1c(O)c3c(c(O)c1C2=O)C[C@@](O)(C(=O)CO)C[C@@H]3OC1CC(/N=c2/c(O)c(O)/c2=N\CCCCCC/N=c2\c(O)c(O)\c2=N\C2CC(O[C@H]3C[C@](O)(C(=O)CO)Cc4c(O)c5c(c(O)c43)C(=O)c3c(OC)cccc3C5=O)OC(C)C2O)C(O)C(C)O1 (stereo partly drawn) | 86.1 | 82.4 | 87 | 
0.087 (≈ 0.0655 µM) | COc1cccc2c1C(=O)c1c(O)c3c(c(O)c1C2=O)C[C@@](O)(C(C)=O)C[C@@H]3OC1CC(/N=c2/c(O)c(O)/c2=N\CCCCCC/N=c2\c(O)c(O)\c2=N\C2CC(O[C@H]3C[C@](O)(C(C)=O)Cc4c(O)c5c(c(O)c43)C(=O)c3c(OC)cccc3C5=O)OC(C)C2O)C(O)C(C)O1 (stereo partly drawn) | 50 | 32 | 104 | 
